# Where “and” joins values, the source holds several entries; their conditions need not be identical. Equal values may be shown once.
# Legend:
# [1] = biological target: T1, Estrogen receptor (Mus musculus) (UniProt O08537+P19785); assay: Uterotrophic effect in mice at 25 ug dose; format: functional, tissue-based; set-up: unit not given here; details: Uterus
# In short: (§1)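 Immature female NMRI mice, 20 days old, 10 per group, given daily sc injections of 0.1 mL olive oil solution for 3 days. Uteri removed 24 h after the last dose, fixed in Bouin's solution, washed, dried and weighed. Antiestrogenic testing measured inhibition of estrone-stimulated uterine growth.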
# [2] = biological target: T1, Estrogen receptor (Mus musculus); assay: Anti-uterotrophic effect in mice at 25 ug dose; format: functional
# In short: (§2)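 Immature female NMRI mice, 20 days old (14.5 ± 1.2 g), randomized into groups of 10. Each received a daily sc injection of compound in 0.1 mL olive oil for 3 days, given together with estrone. Uteri were taken 24 h after the last injection, fixed in Bouin's solution, washed, dried and weighed. The read-out was inhibition of estrone-stimulated uterine growth.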
# [3] = biological target: T1, Estrogen receptor (Mus musculus); assay: (§3) Uterotrophic effect in mice at 1 ug dose; format: functional, tissue-based; set-up: unit not given here; details: Uterus; in short: as §1
# [4] = organism: Mus musculus; assay: Relative average tumor wet weight in treated compared to untreated mice at 2.77 mg dose; format: functional
# In short: (§4)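 Syngeneic female BD2F1 mice (8–10 weeks) received sc trocar implants of 1–2-mm³ MXT tumor pieces, 10 per group. Treatment began the next day: sc doses in olive oil (solution or suspension), three times weekly for 6 weeks. Tamoxifen-treated control group included. Tumor wet weight measured at sacrifice; expressed as % T/C versus untreated controls.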
# [5] = biological target: T1, Estrogen receptor (Mus musculus); assay: (§5) Uterotrophic effect in mice at 100 ug dose; format: functional, tissue-based; details: Uterus; in short: as §1
# [6] = organism: Mus musculus; assay: Relative average tumor wet weight in treated compared to untreated mice at 13.84 mg dose; format: functional
# In short: (§6)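 MXT mammary tumor pieces of 1-2 mm³ from syngeneic donors were implanted sc by trocar into female BD2F₁ mice aged 8-10 weeks (20.0 ± 1.7 g), groups of 10. From the next day, compound in olive oil was given sc three times weekly for 6 weeks. Tumor wet weight was measured at the end and expressed as % T/C.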
# [7] = biological target: T1, Estrogen receptor (Mus musculus); assay: Uterotrophic effect in mice at 5 ug dose; format: functional, tissue-based; details: Uterus; in short: as §1
# [8] = biological target: T1, Estrogen receptor (Mus musculus); assay: Uterotrophic effect in BD2F mice bearing transplantable hormone dependent MXT at 13.84 mg dose; format: functional, tissue-based
# In short: (§7)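 MXT-bearing female BD2F1 mice (10 per group) dosed sc in olive oil three times weekly for 6 weeks from the day after tumor transplantation. Uteri excised at sacrifice and dry weight determined; values given as mean ± SD.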
# [9] = biological target: T1, Estrogen receptor (Mus musculus); assay: (§8) Uterotrophic effect in mice at 0 ug dose; format: functional, tissue-based; set-up: unit not given here; details: Uterus; in short: as §1
# [10] = biological target: T1, Estrogen receptor (Mus musculus); assay: Uterotrophic effect in BD2F mice bearing transplantable hormone dependent MXT at 2.77 mg dose; format: functional, tissue-based; in short: as §7
# [11] = biological target: T1, Estrogen receptor (Mus musculus); assay: Anti-uterotrophic effect in mice at 5 ug dose; format: functional; in short: as §2
# [12] = biological target: T1, Estrogen receptor (Mus musculus); assay: Uterotrophic effect in mice at 10 ug dose; format: functional, tissue-based; set-up: unit not given here; details: Uterus; in short: as §1
# [13] = biological target: T1, Estrogen receptor (Mus musculus); assay: Uterotrophic effect in mice at 0.1 ug dose; format: functional, tissue-based; set-up: unit not given here; details: Uterus; in short: as §1
# [14] = biological target: T1, Estrogen receptor (Mus musculus); assay: as §5; format: functional, tissue-based; set-up: unit not given here; details: Uterus; in short: as §1
# [15] = biological target: T1, Estrogen receptor (Mus musculus); assay: Uterotrophic effect in mice at 500 ug dose; format: functional, tissue-based; set-up: unit not given here; details: Uterus; in short: as §1
# [16] = biological target: T1, Estrogen receptor (Mus musculus); assay: as §8; format: functional, tissue-based; set-up: unit not given here; details: Uterus; in short: as §1; remark: listed apart in the source
# [17] = biological target: T1, Estrogen receptor (Mus musculus); assay: (§9) Uterotrophic effect in mice at 1000 ug dose; format: functional, tissue-based; details: Uterus; in short: as §1
# [18] = organism: Mus musculus; assay: Relative average tumor wet weight in treated compared to untreated mice at 2.76 mg dose; format: functional; in short: as §4
# [19] = biological target: T1, Estrogen receptor (Mus musculus); assay: as §5; format: functional, tissue-based; set-up: unit not given here; details: Uterus; in short: as §1; remark: listed apart in the source
# [20] = biological target: T1, Estrogen receptor (Mus musculus); assay: as §3; format: functional, tissue-based; details: Uterus; in short: as §1
# [21] = biological target: T1, Estrogen receptor (Mus musculus); assay: Uterotrophic effect in BD2F mice bearing transplantable hormone dependent MXT at 13.80 mg dose; format: functional, tissue-based; details: Uterus; in short: as §7
# [22] = biological target: T1, Estrogen receptor (Mus musculus); assay: as §9; format: functional, tissue-based; set-up: unit not given here; details: Uterus; in short: as §1
# [23] = organism: Mus musculus; assay: Relative average tumor wet weight in treated compared to untreated mice at 13.80 mg dose; format: functional; in short: as §6
# [24] = biological target: T1, Estrogen receptor (Mus musculus); assay: Uterotrophic effect in BD2F mice bearing transplantable hormone dependent MXT at 2.76 mg dose; format: functional, tissue-based; details: Uterus; in short: as §7
# [25] = tested on: Rattus norvegicus; assay: Percent progression in DMBA-Induced Hormone-Dependent Mammary Carcinoma in rats at 72 mg/kg dose; format: functional
# [26] = tested on: Rattus norvegicus; assay: Percent change in body weight in DMBA-Induced Hormone-Dependent Mammary Carcinoma rats at 72 mg/kg dose; format: functional
# [27] = tested on: Rattus norvegicus; assay: Initial tumor number in DMBA-Induced Hormone-Dependent Mammary Carcinoma in rats at 18 mg/kg dose; format: functional
# [28] = tested on: Rattus norvegicus; assay: Percent change in body weight in DMBA-Induced Hormone-Dependent Mammary Carcinoma rats at 18 mg/kg dose; format: functional
# [29] = tested on: Rattus norvegicus; assay: Final tumor number in DMBA-Induced Hormone-Dependent Mammary Carcinoma in rats at 36 mg/kg dose; format: functional
# [30] = tested on: Rattus norvegicus; assay: Percent change in body weight in DMBA-Induced Hormone-Dependent Mammary Carcinoma rats at 36 mg/kg dose; format: functional
# [31] = biological target: T1, Estrogen receptor (Mus musculus); assay: Uterotrophic effect in mice at 5000 ug dose; format: functional, tissue-based; details: Uterus, in the assay text read “50 ug” for “5000 ug”; in short: as §1
# [32] = tested on: Rattus norvegicus; assay: Percent complete remission in DMBA-Induced Hormone-Dependent Mammary Carcinoma in rats at 36 mg/kg dose; format: functional
# [33] = tested on: Rattus norvegicus; assay: Percent change in total tumor area in DMBA-Induced Hormone-Dependent Mammary Carcinoma rats at 36 mg/kg dose; format: functional
# [34] = tested on: Rattus norvegicus; assay: Percent change in total tumor area in DMBA-Induced Hormone-Dependent Mammary Carcinoma rats at 72 mg/kg dose; format: functional
# [35] = tested on: Rattus norvegicus; assay: Percent unchanged tumors in DMBA-Induced Hormone-Dependent Mammary Carcinoma in rats at 36 mg/kg dose; format: functional
# [36] = tested on: Rattus norvegicus; assay: Percent complete remission in DMBA-Induced Hormone-Dependent Mammary Carcinoma in rats at 18 mg/kg dose; format: functional
# [37] = tested on: Rattus norvegicus; assay: Percent unchanged tumors in DMBA-Induced Hormone-Dependent Mammary Carcinoma in rats at 72 mg/kg dose; format: functional
# [38] = tested on: Rattus norvegicus; assay: Percent complete remission in DMBA-Induced Hormone-Dependent Mammary Carcinoma in rats at 72 mg/kg dose; format: functional
# [39] = tested on: Rattus norvegicus; assay: Percent progression in DMBA-Induced Hormone-Dependent Mammary Carcinoma in rats at 36 mg/kg dose; format: functional
# [40] = tested on: Rattus norvegicus; assay: Initial tumor number in DMBA-Induced Hormone-Dependent Mammary Carcinoma in rats at 36 mg/kg dose; format: functional
# [41] = tested on: Rattus norvegicus; assay: Percent partial remission in DMBA-Induced Hormone-Dependent Mammary Carcinoma in rats at 36 mg/kg dose; format: functional
# [42] = tested on: Rattus norvegicus; assay: Percent partial remission in DMBA-Induced Hormone-Dependent Mammary Carcinoma in rats at 72 mg/kg dose; format: functional
# [43] = tested on: Rattus norvegicus; assay: Final tumor number in DMBA-Induced Hormone-Dependent Mammary Carcinoma in rats at 18 mg/kg dose; format: functional
# [44] = tested on: Rattus norvegicus; assay: Percent change in total tumor area in DMBA-Induced Hormone-Dependent Mammary Carcinoma rats at 18 mg/kg dose; format: functional
# [45] = tested on: Rattus norvegicus; assay: Initial tumor number in DMBA-Induced Hormone-Dependent Mammary Carcinoma in rats at 72 mg/kg dose; format: functional
# [46] = tested on: Rattus norvegicus; assay: Final tumor number in DMBA-Induced Hormone-Dependent Mammary Carcinoma in rats at 72 mg/kg dose; format: functional
# [47] = tested on: Rattus norvegicus; assay: Percent progression in DMBA-Induced Hormone-Dependent Mammary Carcinoma in rats at 18 mg/kg dose; format: functional
# [48] = tested on: Rattus norvegicus; assay: Percent unchanged tumors in DMBA-Induced Hormone-Dependent Mammary Carcinoma in rats at 18 mg/kg dose; format: functional
# [49] = tested on: Rattus norvegicus; assay: Percent partial remission in DMBA-Induced Hormone-Dependent Mammary Carcinoma in rats at 18 mg/kg dose; format: functional
# T1 sequence (O08537 whole entry, looked up): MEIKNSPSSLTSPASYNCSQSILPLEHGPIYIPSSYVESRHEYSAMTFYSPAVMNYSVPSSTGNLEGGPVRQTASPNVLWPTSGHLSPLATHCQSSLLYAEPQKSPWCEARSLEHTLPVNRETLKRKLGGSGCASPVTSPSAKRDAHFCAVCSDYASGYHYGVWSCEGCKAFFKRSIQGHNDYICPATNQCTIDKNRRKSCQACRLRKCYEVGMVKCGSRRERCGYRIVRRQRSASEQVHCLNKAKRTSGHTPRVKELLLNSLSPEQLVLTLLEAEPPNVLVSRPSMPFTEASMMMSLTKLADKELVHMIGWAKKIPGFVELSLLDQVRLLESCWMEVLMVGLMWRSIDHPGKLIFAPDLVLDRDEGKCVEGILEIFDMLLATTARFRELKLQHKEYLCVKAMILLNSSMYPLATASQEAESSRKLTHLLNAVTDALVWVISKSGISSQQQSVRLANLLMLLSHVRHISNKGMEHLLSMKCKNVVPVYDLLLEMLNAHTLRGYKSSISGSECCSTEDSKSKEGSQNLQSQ
# T1 sequence (P19785 whole entry, looked up): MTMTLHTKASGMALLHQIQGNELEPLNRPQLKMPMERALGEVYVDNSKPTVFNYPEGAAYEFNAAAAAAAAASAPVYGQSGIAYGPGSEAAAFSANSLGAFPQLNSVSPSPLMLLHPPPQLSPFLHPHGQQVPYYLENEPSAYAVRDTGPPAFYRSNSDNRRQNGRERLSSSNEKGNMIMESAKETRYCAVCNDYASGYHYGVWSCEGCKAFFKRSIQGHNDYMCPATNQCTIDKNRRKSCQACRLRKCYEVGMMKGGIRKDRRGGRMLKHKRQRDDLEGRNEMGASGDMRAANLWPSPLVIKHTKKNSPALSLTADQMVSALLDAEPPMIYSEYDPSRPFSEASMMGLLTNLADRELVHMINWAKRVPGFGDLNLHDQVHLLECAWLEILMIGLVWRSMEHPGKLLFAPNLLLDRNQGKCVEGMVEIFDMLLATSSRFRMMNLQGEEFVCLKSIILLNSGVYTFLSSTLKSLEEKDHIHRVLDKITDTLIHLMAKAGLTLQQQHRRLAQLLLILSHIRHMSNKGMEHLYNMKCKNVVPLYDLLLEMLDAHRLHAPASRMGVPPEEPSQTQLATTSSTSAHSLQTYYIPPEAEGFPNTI
smiles,measurement,setting,value
C[C@H](c1ccc(O)cc1)[C@@H](C)c1ccc(O)cc1,Effect,[1],36
same,inhibition,[2],14.1%
same,Effect,[3],22.6
same,TC,[4],68.5%
same,Effect,[5],42.2
same,TC,[6],23.1%
same,Effect,[7],33.6
same,Uterus effect,[8],77.6
same,Effect,[9],11.8
same,Uterus effect,[10],79.9
same,inhibition,[11],23.8%
same,Effect,[12],28
same,Effect,[13],17.7
same,Effect,[14],45.1
same,Effect,[15],56.5
same,Effect,[16],14.8
same,Effect,[17],34.8
C/C(=C(/C)c1ccc(O)cc1)c1ccc(O)cc1 [DIMETHYLSTILBESTROL],TC,[18],69.5%
same,Effect,[1],32
same,inhibition,[2],30.1%
same,Effect,[19],35.9
same,Effect,[7],39.2
same,Effect,[20],20.6
same,Effect,[21],70.4
same,Effect,[9],16.7
same,Effect,[22],41.8
same,Effect,[12],25.4
same,TC,[23],46.2%
same,Effect,[14],39.8
same,Effect,[24],74.7
same,Effect,[15],48.7
same,Effect,[16],14.8
C[C@H](c1cccc(O)c1)[C@@H](C)c1cccc(O)c1,Tumors,[25],25%
same,Change in weight,[26],0.9%
same,No. of tumors,[27],21
same,Change in weight,[28],2.4%
same,No. of tumors,[29],12
same,TC,[4],106%
same,Effect,[19],12.6
same,Change in weight,[30],1.6%
same,TC,[6],66.5%
same,Effect,[31],34.3
same,Tumors,[32],29%
same,Change in tumor area %,[33],105%
same,Change in tumor area %,[34],6%
same,Tumors,[35],38%
same,Effect,[7],36.5
same,Effect,[20],11.7
same,Effect,[8]; Uterus,73.5
same,Effect,[9],11.9
same,Tumors,[36],14%
same,Tumors,[37],16%
same,Effect,[22],13.1
same,Tumors,[38],34%
same,Tumors,[39],24%
same,No. of tumors,[40],22
same,Tumors,[41],9%
same,Tumors,[42],25%
same,Effect,[12],12.4
same,No. of tumors,[43],16
same,Effect,[13],38.5 [middle of 4 runs]
same,Change in tumor area %,[44],188%
same,No. of tumors,[45],26
same,No. of tumors,[46],22
same,Tumors,[47],51%
same,Effect,[24],86.9
same,Tumors,[48],24%
same,Effect,[15],29
same,Effect,[16],11.2 and 9.9 and 10.5
same,Tumors,[49],11%
